Test results reported in ChEMBL document CHEMBL4393701, “Appendix A. dithioloquinolinethiones as new potential multitargeted antibacterial and antifungal agents: Synthesis, biological evaluation and molecular docking studies” (2019).

tested on: Aspergillus fumigatus; assay: Antifungal activity against Aspergillus fumigatus ATCC 1022 after 72 hrs by microdilution technique; type: functional; conditions: ATCC 1022, 72 h
Method in brief: (§1)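 Spores were washed off malt agar with 0.85% saline containing 0.1% Tween 80 and adjusted to about 1.0×10^5 per well. Compounds in 5% DMSO were serially diluted (0.001-1.0 mg/ml) in malt broth with inoculum. Plates were shaken at 160 rpm for 72 h at 28 °C. MIC is the lowest concentration without visible growth under a binocular microscope. Three independent experiments in duplicate.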

MIC	SMILES
8.24 ×10⁻² mM	Cc1ccc2c(c1)-c1c(ssc1=S)C(C)(C)N2C(=O)CSc1nn(-c2ccccc2)c(=S)s1

tested on: Aspergillus fumigatus; assay: Fungicidal activity against Aspergillus fumigatus ATCC 1022 incubated for 72 hrs followed by sub-culturing on broth malt medium and measured after 72 hrs; type: functional; conditions: ATCC 1022, 72 h
Method in brief: (§2)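 After 72 h exposure in malt broth, 2 µL from test wells was subcultured into wells holding 100 µL broth and incubated a further 72 h at 28 °C. MFC is the lowest concentration with no visible growth, taken as 99.5% kill of the original inoculum. Three independent experiments in duplicate.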

SMILES	MFC
Cc1ccc2c(c1)-c1c(ssc1=S)C(C)(C)N2C(=O)CSc1nn(-c2ccccc2)c(=S)s1	22 ×10⁻² mM

tested on: Aspergillus versicolor; assay: Antifungal activity against Aspergillus versicolor ATCC 11730 after 72 hrs by microdilution method; type: functional; conditions: ATCC 11730, 72 h; method in brief: as §1

MIC	SMILES
22 ×10⁻² mM	Cc1ccc2c(c1)-c1c(ssc1=S)C(C)(C)N2C(=O)CSc1nn(-c2ccccc2)c(=S)s1

tested on: Aspergillus versicolor; assay: Fungicidal activity against Aspergillus versicolor ATCC 11730 incubated for 72 hrs followed by sub-culturing on broth malt medium and measured after 72 hrs; type: functional; conditions: ATCC 11730, 72 h; method in brief: as §2

SMILES	MFC
Cc1ccc2c(c1)-c1c(ssc1=S)C(C)(C)N2C(=O)CSc1nn(-c2ccccc2)c(=S)s1	44 ×10⁻² mM

tested on: Aspergillus ochraceus; assay: Antifungal activity against Aspergillus ochraceus ATCC 12066 after 72 hrs by microdilution technique; type: functional; conditions: ATCC 12066, 72 h; method in brief: as §1

MIC	SMILES
1.47 ×10⁻² mM	Cc1ccc2c(c1)-c1c(ssc1=S)C(C)(C)N2C(=O)CSc1nn(-c2ccccc2)c(=S)s1

tested on: Aspergillus ochraceus; assay: Fungicidal activity against Aspergillus ochraceus ATCC 12066 incubated for 72 hrs followed by sub-culturing on broth malt medium and measured after 72 hrs; type: functional; conditions: ATCC 12066, 72 h; method in brief: as §2

SMILES	MFC
Cc1ccc2c(c1)-c1c(ssc1=S)C(C)(C)N2C(=O)CSc1nn(-c2ccccc2)c(=S)s1	2.75 ×10⁻² mM

tested on: Aspergillus niger; assay: Antifungal activity against Aspergillus niger ATCC 6275 after 72 hrs by microdilution technique; type: functional; conditions: ATCC 6275, 72 h; method in brief: as §1

MIC	SMILES
2.02 ×10⁻² mM	Cc1ccc2c(c1)-c1c(ssc1=S)C(C)(C)N2C(=O)CSc1nn(-c2ccccc2)c(=S)s1

tested on: Aspergillus niger; assay: Fungicidal activity against Aspergillus niger ATCC 6275 incubated for 72 hrs followed by sub-culturing on broth malt medium and measured after 72 hrs; type: functional; conditions: ATCC 6275, 72 h; method in brief: as §2

SMILES	MFC
Cc1ccc2c(c1)-c1c(ssc1=S)C(C)(C)N2C(=O)CSc1nn(-c2ccccc2)c(=S)s1	5.5 ×10⁻² mM

tested on: Trichoderma viride; assay: Antifungal activity against Trichoderma viride IAM 5061 after 72 hrs by microdilution technique; type: functional; conditions: IAM 5061, 72 h; method in brief: as §1

MIC	SMILES
1.1 ×10⁻² mM	Cc1ccc2c(c1)-c1c(ssc1=S)C(C)(C)N2C(=O)CSc1nn(-c2ccccc2)c(=S)s1

tested on: Trichoderma viride; assay: Fungicidal activity against Trichoderma viride IAM 5061 incubated for 72 hrs followed by sub-culturing on broth malt medium and measured after 72 hrs; type: functional; conditions: IAM 5061, 72 h; method in brief: as §2

SMILES	MFC
Cc1ccc2c(c1)-c1c(ssc1=S)C(C)(C)N2C(=O)CSc1nn(-c2ccccc2)c(=S)s1	1.47 ×10⁻² mM

tested on: Penicillium ochrochloron; assay: Antifungal activity against Penicillium ochrochloron ATCC 9112 after 72 hrs by microdilution technique; type: functional; conditions: ATCC 9112, 72 h; method in brief: as §1

MIC	SMILES
2.75 ×10⁻² mM	Cc1ccc2c(c1)-c1c(ssc1=S)C(C)(C)N2C(=O)CSc1nn(-c2ccccc2)c(=S)s1

tested on: Penicillium ochrochloron; assay: Fungicidal activity against Penicillium ochrochloron ATCC 9112 incubated for 72 hrs followed by sub-culturing on broth malt medium and measured after 72 hrs; type: functional; conditions: ATCC 9112, 72 h; method in brief: as §2

SMILES	MFC
Cc1ccc2c(c1)-c1c(ssc1=S)C(C)(C)N2C(=O)CSc1nn(-c2ccccc2)c(=S)s1	5.5 ×10⁻² mM

tested on: not listed separately; assay: Antifungal activity against Penicillium funiculosum ATCC 36839 after 72 hrs by microdilution technique; type: functional; conditions: Talaromyces pinophilus, ATCC 36839, 72 h; method in brief: as §1

MIC	SMILES
2.75 ×10⁻² mM	Cc1ccc2c(c1)-c1c(ssc1=S)C(C)(C)N2C(=O)CSc1nn(-c2ccccc2)c(=S)s1

tested on: not listed separately; assay: Fungicidal activity against Penicillium funiculosum ATCC 36839 incubated for 72 hrs followed by sub-culturing on broth malt medium and measured after 72 hrs; type: functional; conditions: Talaromyces pinophilus, ATCC 36839, 72 h; method in brief: as §2

SMILES	MFC
Cc1ccc2c(c1)-c1c(ssc1=S)C(C)(C)N2C(=O)CSc1nn(-c2ccccc2)c(=S)s1	5.5 ×10⁻² mM

tested on: Penicillium cyclopium; assay: Antifungal activity against Penicillium verrucosum var. cyclopium food isolate after 72 hrs by microdilution technique; type: functional; conditions: not given; method in brief: as §1

MIC	SMILES
22 ×10⁻² mM	Cc1ccc2c(c1)-c1c(ssc1=S)C(C)(C)N2C(=O)CSc1nn(-c2ccccc2)c(=S)s1

tested on: Penicillium cyclopium; assay: Fungicidal activity against Penicillium verrucosum var. cyclopium food isolate incubated for 72 hrs followed by sub-culturing on broth malt medium and measured after 72 hrs; type: functional; conditions: not given; method in brief: as §2

SMILES	MFC
Cc1ccc2c(c1)-c1c(ssc1=S)C(C)(C)N2C(=O)CSc1nn(-c2ccccc2)c(=S)s1	44 ×10⁻² mM
